Measurements pooled from the literature.
Lines come from different studies, so protocols differ.
Target: Tyrosine-protein kinase FRK (FRK, Homo sapiens, UniProt P42685)

Compound | assay | conditions | measurement | value
c1nc2c(Nc3ccc4c(c3)OCCO4)nc(Nc3ccc4c(c3)OCCO4)nc2[nH]1 | enzyme activity, inhibitor | 10 µM | activity vs control | 22%
CCOCCn1cc(C(=O)Nc2ccc(-n3nc(-c4cccnc4)cc3C(F)(F)F)cn2)ccc1=O | cell-free assay, competition with immobilised ligand | 1 µM | remaining binding | 100%
O=C1Nc2ccc(Cl)cc2C1=Cc1cc(Cl)c(O)c(Cl)c1 | cell-free assay | 0.5 µM | remaining signal | 70.3%
Cc1cc(NC(=O)c2cccc3cc(-c4cccc5[nH]nc(N)c45)ccc23)ccc1F | enzyme activity, inhibitor | 0.1 µM | activity vs control | 67%
CCN(CC)CCNC(=O)c1c(C)[nH]c(/C=C2\C(=O)Nc3ccc(F)cc32)c1C | enzyme activity, inhibitor | 0.3 µM | inhibition | 47%
COc1cc(-c2cn(C3CCc4c(F)cccc4N(CC(F)(F)F)C3=O)nn2)ccc1-n1cnc(C)c1 (stereo not shown) | cell-free assay, competition with immobilised ligand | 1 µM | remaining binding | 100%
O=C1NC(=O)c2cc(Nc3ccc(F)cc3)c(Nc3ccc(F)cc3)cc21 | cell-free assay | 0.5 µM | remaining signal | 97.2%
COc1cc2nccc(Oc3ccc(NC(=O)c4c5n(n(-c6ccc(F)cc6)c4=O)CCCC5)cc3)c2cc1OC | enzyme activity, inhibitor | 0.1 µM | inhibition | 86%
CN([C@@H]1CCc2c(CC(=O)O)c3cc(S(C)(=O)=O)ccc3n2C1)S(=O)(=O)c1ccc(F)cc1 | cell-free assay, competition with immobilised ligand | 1 µM | remaining binding | 100%
Cc1sc(C(=O)NC2COC2)cc1-n1cc(NC(=O)Nc2c(F)cccc2Cl)cn1 | enzyme activity, inhibitor | 10 µM | remaining activity | 87.3%
CCN(CC)CCNC(=O)c1c(C)[nH]c(/C=C2\C(=O)Nc3ccc(Cl)cc32)c1C | enzyme activity, inhibitor | 0.5 µM | remaining activity | 59.3%
CCN(CC)c1ccc(C2=NNC(=O)CC2C)cc1[N+](=O)[O-] (stereo not shown) | enzyme activity, inhibitor | 10 µM | remaining activity | 83%
COc1cc(Cl)c(C(=O)N[C@@H](CN[C@H]2CC[C@@H](N)CC2)Cc2ccc(C#N)cc2)cc1-c1ccc(CN[C@H](C)c2ccc(C)cc2)o1 | enzyme activity, inhibitor | 1 µM | remaining activity | 99%
CC(C)(C)c1nc(-c2cccc(NS(=O)(=O)c3c(F)cccc3F)c2F)c(-c2ccnc(N)n2)s1 | enzyme activity, inhibitor, radiometric | 1 µM | remaining activity | 111%
CC(=O)N1CCC(c2ccc(C(=O)NC3=NCCN3)cc2C(F)(F)F)CC1 | cell-free assay, competition with immobilised ligand | 1 µM | remaining binding | 97%
CCCOc1ccc(OC)c(F)c1C(=O)c1ccc(C(=O)N[C@@H]2CNC[C@H]2NC(=O)c2ccc3[nH]ncc3c2)cc1 | enzyme activity, inhibitor | 10 µM | remaining activity | 96%
CC(=O)Nc1c(C(C)=O)c(=O)n(C)c2nc(-c3ccc(Cl)cc3Cl)c(-c3ccc(Cl)cc3)cc12 | cell-free assay, competition with immobilised ligand | 1 µM | remaining binding | 100%
COc1cc2ncnc(Nc3ccc(Oc4ccccc4)c(C)c3C)c2cc1OC | enzyme activity, inhibitor | 1 µM | inhibition | 20%
O=c1cc(-c2cccc3c2Sc2ccccc2S3)oc(N2CCOCC2)c1 | enzyme activity, inhibitor | 0.5 µM | remaining activity | 99.5%
Cc1ccc(C(=O)Nc2ccc(CN3CCN(C)CC3)c(C(F)(F)F)c2)cc1C#Cc1cnc2cccnn12 | enzyme activity, inhibitor | 23.5 nM | remaining activity | 16%
O=C1CCc2cc(Nc3cc(OC4CCOCC4)c([N+](=O)[O-])cc3Cl)ccc2N1 | cell-free assay, competition with immobilised ligand | 1 µM | remaining binding | 73%
CC(C)(O)[C@H]1CC[C@H](Nc2ccc3ncc(-c4cccc(C(F)(F)F)c4)n3n2)CC1 | enzyme activity, inhibitor | 1 µM | remaining activity | 57.7%
